Data: ChEMBL document CHEMBL1152849, “Design, synthesis and AChE inhibitory activity of indanone and aurone derivatives” (Eur J Med Chem, 2009)

What was measured:
[1] = target: T1, Acetylcholinesterase (Rattus norvegicus, UniProt P37136); experiment: Inhibition of AChE in rat cortex after 15 mins by modified Ellman method
T1 sequence (P37136 whole entry): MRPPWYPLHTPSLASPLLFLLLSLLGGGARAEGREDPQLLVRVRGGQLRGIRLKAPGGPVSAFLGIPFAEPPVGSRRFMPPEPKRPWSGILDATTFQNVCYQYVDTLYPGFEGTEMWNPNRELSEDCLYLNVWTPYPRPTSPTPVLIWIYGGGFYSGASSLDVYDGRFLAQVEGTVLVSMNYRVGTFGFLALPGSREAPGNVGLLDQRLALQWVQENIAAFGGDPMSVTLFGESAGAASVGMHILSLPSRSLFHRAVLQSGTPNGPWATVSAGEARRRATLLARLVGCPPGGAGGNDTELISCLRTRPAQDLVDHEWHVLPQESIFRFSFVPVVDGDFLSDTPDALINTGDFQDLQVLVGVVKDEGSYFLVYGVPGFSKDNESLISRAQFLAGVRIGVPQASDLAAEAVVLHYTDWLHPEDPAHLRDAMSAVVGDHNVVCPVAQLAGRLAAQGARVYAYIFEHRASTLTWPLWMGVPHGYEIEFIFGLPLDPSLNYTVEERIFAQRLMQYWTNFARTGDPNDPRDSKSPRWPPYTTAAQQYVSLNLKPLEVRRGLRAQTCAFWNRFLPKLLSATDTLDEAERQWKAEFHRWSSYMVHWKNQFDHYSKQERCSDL

[2] = target: Butyrylcholinesterase (Rattus norvegicus, UniProt Q9JKC1); experiment: Inhibition of BChE in rat serum after 15 mins by modified Ellman method; assay type: cell-free
Chain of Butyrylcholinesterase (Q9JKC1 whole entry): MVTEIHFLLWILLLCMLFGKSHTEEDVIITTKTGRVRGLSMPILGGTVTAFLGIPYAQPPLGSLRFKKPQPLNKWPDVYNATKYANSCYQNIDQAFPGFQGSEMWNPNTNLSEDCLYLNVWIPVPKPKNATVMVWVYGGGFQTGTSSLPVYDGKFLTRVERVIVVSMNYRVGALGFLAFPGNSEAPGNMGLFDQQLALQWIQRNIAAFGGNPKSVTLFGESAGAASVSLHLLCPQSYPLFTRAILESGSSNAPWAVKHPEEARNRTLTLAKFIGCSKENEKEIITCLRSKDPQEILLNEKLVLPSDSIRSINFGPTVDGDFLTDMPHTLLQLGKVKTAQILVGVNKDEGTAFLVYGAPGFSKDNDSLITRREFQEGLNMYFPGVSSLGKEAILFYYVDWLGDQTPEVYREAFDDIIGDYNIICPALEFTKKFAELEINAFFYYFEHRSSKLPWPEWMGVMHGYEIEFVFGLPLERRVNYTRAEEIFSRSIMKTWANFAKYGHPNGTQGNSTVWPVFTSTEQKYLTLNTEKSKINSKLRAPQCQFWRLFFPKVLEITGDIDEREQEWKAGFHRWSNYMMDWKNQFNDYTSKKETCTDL

[3] = test system: Mus musculus; experiment: Cognitive enhancing effect against scopolamine-induced acquisition memory deficit in mouse assessed as times of step-down at 5 mg/kg, intragastric gavage after 24 hrs by step-down passive avoidance test; assay type: functional
In short: (§1)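 Step-down passive avoidance in mice, 10 per group. In training, each mouse was placed on the platform and its latency to step down onto the grid with all four paws was recorded. It was shocked immediately on stepping down, and the session lasted 3 min. Memory was scored as step-down errors (times) and escape latency (s), each given as mean ± deviation.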

[4] = test system: Mus musculus; experiment: Cognitive enhancing effect against scopolamine-induced acquisition memory deficit in mouse assessed as escape latency at 2 mg/kg, intragastric gavage after 24 hrs by step-down passive avoidance test; assay type: functional; in short: as §1
[5] = test system: Mus musculus; experiment: Cognitive enhancing effect against scopolamine-induced acquisition memory deficit in mouse assessed as escape latency at 5 mg/kg, intragastric gavage after 24 hrs by step-down passive avoidance test; assay type: functional; in short: as §1
[6] = test system: Mus musculus; experiment: Cognitive enhancing effect against scopolamine-induced acquisition memory deficit in mouse assessed as escape latency at 10 mg/kg, intragastric gavage after 24 hrs by step-down passive avoidance test; assay type: functional; in short: as §1
[7] = test system: Mus musculus; experiment: Cognitive enhancing effect against scopolamine-induced acquisition memory deficit in mouse assessed as times of step-down at 2 mg/kg, intragastric gavage after 24 hrs by step-down passive avoidance test; assay type: functional; in short: as §1
[8] = test system: Mus musculus; experiment: Cognitive enhancing effect against scopolamine-induced acquisition memory deficit in mouse assessed as times of step-down at 10 mg/kg, intragastric gavage after 24 hrs by step-down passive avoidance test; assay type: functional; in short: as §1

SMILES: COc1cc2c(cc1OC)C(=O)/C(=C/c1ccc(CN3CCCC3)cc1)O2
- IC50 [1]: 0.16 µM
- IC50 [2]: 36.4 µM

SMILES: COc1cc2c(cc1OC)C(=O)/C(=C/c1cccc(CN(C)C)c1)C2
- IC50 [1]: 2.14 µM
- IC50 [2]: 89.3 µM

SMILES: COc1cc2c(cc1OC)C(=O)/C(=C/c1ccc(CN(C)C)cc1)C2
- IC50 [1]: 0.42 µM
- IC50 [2]: 315 µM

SMILES: CCN(C)Cc1cccc(/C=C2\Cc3cc(OC)c(OC)cc3C2=O)c1
- IC50 [1]: 0.49 µM
- IC50 [2]: 36.8 µM

SMILES: CCN(C)Cc1ccc(/C=C2\Cc3cc(OC)c(OC)cc3C2=O)cc1
- IC50 [1]: 0.27 µM
- IC50 [2]: 20.1 µM

SMILES: CCN(C)Cc1cccc(/C=C2\Oc3cc(OC)c(OC)cc3C2=O)c1
- IC50 [1]: 0.7 µM
- IC50 [2]: 23.6 µM

SMILES: CCN(CC)Cc1ccc(/C=C2\Oc3cc(OC)c(OC)cc3C2=O)cc1
- IC50 [1]: 0.14 µM
- IC50 [2]: 47.9 µM

SMILES: CCN(CC)Cc1ccc(/C=C2\Cc3cc(OC)c(OC)cc3C2=O)cc1
- Activity [3]: 2
- Activity [4]: 47 s
- IC50 [1]: 0.035 µM
- Activity [5]: 55 s
- IC50 [2]: 82 µM
- Activity [6]: 60 s
- Activity [7]: 2.67
- Activity [8]: 1.6

SMILES: COc1cc2c(cc1OC)C(=O)/C(=C/c1cccc(CN3CCCC3)c1)C2
- IC50 [1]: 0.24 µM
- IC50 [2]: 41.6 µM

SMILES: COc1cc2c(cc1OC)C(=O)/C(=C/c1ccc(CN3CCCC3)cc1)C2
- IC50 [1]: 0.045 µM
- IC50 [2]: 26.6 µM

SMILES: COc1cc2c(cc1OC)C(=O)C(Cc1cccc(CN3CCCCC3)c1)C2 (stereo not drawn)
- IC50 [1]: 0.66 µM
- IC50 [2]: 70.4 µM

SMILES: CCN(C)Cc1cccc(CC2Oc3cc(OC)c(OC)cc3C2=O)c1 (stereo not drawn)
- IC50 [1]: 1.54 µM
- IC50 [2]: 25.9 µM

SMILES: CCN(CC)Cc1cccc(CC2Cc3cc(OC)c(OC)cc3C2=O)c1 (stereo not drawn)
- IC50 [1]: 1.48 µM
- IC50 [2]: 32 µM

SMILES: CCN(CC)Cc1ccc(CC2Cc3cc(OC)c(OC)cc3C2=O)cc1 (stereo not drawn)
- IC50 [1]: 0.29 µM
- IC50 [2]: 11.7 µM

SMILES: COc1cc2c(cc1OC)C(=O)C(Cc1cccc(CN3CCCCC3)c1)O2 (stereo not drawn)
- IC50 [1]: 0.24 µM
- IC50 [2]: 98.1 µM

SMILES: CCN(CC)Cc1cccc(CC2Oc3cc(OC)c(OC)cc3C2=O)c1 (stereo not drawn)
- IC50 [1]: 1.07 µM
- IC50 [2]: 38.2 µM

SMILES: CCN(CC)Cc1ccc(CC2Oc3cc(OC)c(OC)cc3C2=O)cc1 (stereo not drawn)
- IC50 [1]: 0.44 µM
- IC50 [2]: 16.4 µM

SMILES: COc1cc2c(cc1OC)C(=O)C(Cc1cccc(CN3CCCC3)c1)C2 (stereo not drawn)
- IC50 [1]: 2.58 µM
- IC50 [2]: 42.2 µM

SMILES: COc1cc2c(cc1OC)C(=O)C(Cc1ccc(CN3CCCC3)cc1)C2 (stereo not drawn)
- IC50 [1]: 0.15 µM
- IC50 [2]: 33.2 µM

SMILES: CCN(C)Cc1ccc(CC2Cc3cc(OC)c(OC)cc3C2=O)cc1 (stereo not drawn)
- IC50 [1]: 0.38 µM
- IC50 [2]: 34.5 µM

SMILES: COc1cc2c(cc1OC)C(=O)C(Cc1cccc(CN(C)C)c1)C2 (stereo not drawn)
- IC50 [1]: 3.74 µM
- IC50 [2]: 25.2 µM

SMILES: COc1cc2c(cc1OC)C(=O)C(Cc1ccc(CN(C)C)cc1)C2 (stereo not drawn)
- IC50 [2]: 40.7 µM

SMILES: COc1cc2c(cc1OC)C(=O)/C(=C/c1cccc(CN3CCCCC3)c1)C2
- IC50 [1]: 0.16 µM
- IC50 [2]: 55.2 µM

SMILES: COc1cc2c(cc1OC)C(=O)/C(=C/c1cccc(CN3CCCCC3)c1)O2
- IC50 [1]: 0.082 µM
- IC50 [2]: 45 µM

SMILES: CCN(CC)Cc1cccc(/C=C2\Oc3cc(OC)c(OC)cc3C2=O)c1
- IC50 [1]: 1.18 µM
- IC50 [2]: 65.1 µM

SMILES: COc1cc2c(cc1OC)C(=O)/C(=C/c1ccc(CN3CCCCC3)cc1)C2
- IC50 [1]: 0.1 µM
- IC50 [2]: 84.6 µM

SMILES: COc1cc2c(cc1OC)C(=O)C(Cc1ccc(CN3CCCC3)cc1)O2 (stereo not drawn)
- IC50 [1]: 0.62 µM
- IC50 [2]: 49.8 µM

SMILES: COc1cc2c(cc1OC)C(=O)C(Cc1cccc(CN3CCCC3)c1)O2 (stereo not drawn)
- IC50 [1]: 7.02 µM
- IC50 [2]: 57.6 µM

SMILES: COc1cc2c(cc1OC)C(=O)C(Cc1ccc(CN3CCCCC3)cc1)C2 (stereo not drawn)
- IC50 [1]: 0.12 µM
- IC50 [2]: 48.3 µM

SMILES: CCN(C)Cc1cccc(CC2Cc3cc(OC)c(OC)cc3C2=O)c1 (stereo not drawn)
- IC50 [1]: 0.69 µM
- IC50 [2]: 18.5 µM

SMILES: CCN(CC)Cc1cccc(/C=C2\Cc3cc(OC)c(OC)cc3C2=O)c1
- IC50 [1]: 0.44 µM
- IC50 [2]: 71 µM

SMILES: COc1cc2c(cc1OC)C(=O)/C(=C/c1cccc(CN3CCCC3)c1)O2
- IC50 [1]: 0.29 µM
- IC50 [2]: 72 µM

SMILES: COc1cc2c(cc1OC)C(=O)C(CC1CCN(Cc3ccccc3)CC1)C2 (stereo not drawn) [DONEPEZIL]
- Activity [4]: 75 s
- Activity [7]: 1.9

SMILES: CCN(C)C(=O)Oc1cccc([C@H](C)N(C)C)c1 [RIVASTIGMINE]
- Activity [4]: 73 s
- Activity [7]: 2
